From ChEMBL document CHEMBL2057154, “Discovery and optimization of novel purines as potent and selective CB2 agonists” (Bioorg Med Chem Lett, 2012)
Converted amounts (≈) assume the structure as drawn. The source made the active and inactive calls. The calls are words filed in the database; no cut-off is given here.

What was measured:
[1] = Drug metabolism in dog liver microsomes at 4 uM after 30 mins by LC-ESI/MS analysis; format: ADME, Canis lupus familiaris, Microsome; details: read-out: Drug metabolism
[2] = species on record: Homo sapiens; assay: Selectivity ratio of EC50 for human CB1 receptor to EC50 for human CB2 receptor
[3] = Drug metabolism in human liver microsomes at 4 uM after 30 mins by LC-ESI/MS analysis; format: ADME, Microsome; details: read-out: Drug metabolism
[4] = molecular target: T1, Cannabinoid receptor 2 (Homo sapiens, UniProt P34972); assay: Agonist activity at human CB2 receptor expressed in CHO cells assessed as [35S]-GTPgammaS binding preincubated for 25 mins measured after 30 mins by scintillation proximity assay relative to control; format: functional, cell-based
T1 sequence (P34972 whole entry): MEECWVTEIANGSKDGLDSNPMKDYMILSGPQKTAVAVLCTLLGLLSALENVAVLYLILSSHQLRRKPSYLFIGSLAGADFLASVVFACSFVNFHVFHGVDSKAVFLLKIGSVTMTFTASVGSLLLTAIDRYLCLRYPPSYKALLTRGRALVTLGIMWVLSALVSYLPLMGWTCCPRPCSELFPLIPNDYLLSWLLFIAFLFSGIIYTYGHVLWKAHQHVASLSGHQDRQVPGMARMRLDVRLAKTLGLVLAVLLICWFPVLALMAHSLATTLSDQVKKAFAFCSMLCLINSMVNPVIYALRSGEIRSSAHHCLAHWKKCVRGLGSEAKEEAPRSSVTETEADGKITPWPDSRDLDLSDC

[5] = molecular target: T2, Cannabinoid receptor 1 (Homo sapiens, UniProt P21554); assay: Agonist activity at human CB1 receptor expressed in CHO cells assessed as [35S]-GTPgammaS binding preincubated for 25 mins measured after 30 mins by scintillation proximity assay; format: functional, cell-based
T2 sequence (P21554 whole entry): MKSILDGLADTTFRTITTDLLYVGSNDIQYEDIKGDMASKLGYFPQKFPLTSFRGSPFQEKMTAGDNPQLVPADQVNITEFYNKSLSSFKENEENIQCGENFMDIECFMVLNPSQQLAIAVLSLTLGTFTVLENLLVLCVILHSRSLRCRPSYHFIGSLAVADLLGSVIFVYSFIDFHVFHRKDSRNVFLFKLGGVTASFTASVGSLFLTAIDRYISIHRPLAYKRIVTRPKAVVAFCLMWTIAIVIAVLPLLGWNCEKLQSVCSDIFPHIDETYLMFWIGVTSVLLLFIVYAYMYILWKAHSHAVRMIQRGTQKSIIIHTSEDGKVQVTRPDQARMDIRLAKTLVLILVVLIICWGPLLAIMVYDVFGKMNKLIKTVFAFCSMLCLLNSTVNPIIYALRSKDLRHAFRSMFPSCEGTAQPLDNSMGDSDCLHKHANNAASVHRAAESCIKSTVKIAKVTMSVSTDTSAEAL

[6] = Drug metabolism in rat liver microsomes at 4 uM after 30 mins by LC-ESI/MS analysis; format: ADME, Microsome; details: read-out: Drug metabolism
[7] = molecular target: T1, Cannabinoid receptor 2; assay: Agonist activity at human CB2 receptor expressed in CHO cells assessed as [35S]-GTPgammaS binding preincubated for 25 mins measured after 30 mins by scintillation proximity assay; format: functional, cell-based
[8] = tested on: Rattus norvegicus; assay: Analgesic activity in monoiodoacetic acid rat model of osteoarthritic pain assessed as decrease in pain at 3 mg/kg, po measured after 29 days relative to control; format: functional, organism-based; parameters: dose 3 mg/kg
[9] = Solubility of the compound in simulated gastrointestinal fluid at pH 6.8; format: physicochemical
Summary of the method: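 Solubility determined in simulated GI fluid at pH 6.8.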

[10] = tested on: Rattus norvegicus; assay: Induction of hypothermia in monoiodoacetic acid rat model of osteoarthritic pain at 0.5 mg/kg, ip; format: organism-based; parameters: dose 0.5 mg/kg, route intraperitoneal; details: in vivo
Summary of the method: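 Rats given the non-selective cannabinoid agonist (positive control) at 0.5 mg/kg ip. Body temperature drop was the read-out, used as an in vivo marker of central CB1 receptor activation.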

[11] = Dissociation constant, pKa of the compound; format: physicochemical
[12] = (§1) Binding affinity to 5HT1; parameters: species or system Homo sapiens
[13] = Lipophilicity, log P of the compound; format: physicochemical; details: octanol/water
[14] = molecular target: Voltage-gated inwardly rectifying potassium channel KCNH2 (Homo sapiens, UniProt Q12809); assay: Displacement of [3H]dofetilide from human Erg expressed in human HEK293 cells; format: cell-based
Voltage-gated inwardly rectifying potassium channel KCNH2, sequence (Q12809 whole entry): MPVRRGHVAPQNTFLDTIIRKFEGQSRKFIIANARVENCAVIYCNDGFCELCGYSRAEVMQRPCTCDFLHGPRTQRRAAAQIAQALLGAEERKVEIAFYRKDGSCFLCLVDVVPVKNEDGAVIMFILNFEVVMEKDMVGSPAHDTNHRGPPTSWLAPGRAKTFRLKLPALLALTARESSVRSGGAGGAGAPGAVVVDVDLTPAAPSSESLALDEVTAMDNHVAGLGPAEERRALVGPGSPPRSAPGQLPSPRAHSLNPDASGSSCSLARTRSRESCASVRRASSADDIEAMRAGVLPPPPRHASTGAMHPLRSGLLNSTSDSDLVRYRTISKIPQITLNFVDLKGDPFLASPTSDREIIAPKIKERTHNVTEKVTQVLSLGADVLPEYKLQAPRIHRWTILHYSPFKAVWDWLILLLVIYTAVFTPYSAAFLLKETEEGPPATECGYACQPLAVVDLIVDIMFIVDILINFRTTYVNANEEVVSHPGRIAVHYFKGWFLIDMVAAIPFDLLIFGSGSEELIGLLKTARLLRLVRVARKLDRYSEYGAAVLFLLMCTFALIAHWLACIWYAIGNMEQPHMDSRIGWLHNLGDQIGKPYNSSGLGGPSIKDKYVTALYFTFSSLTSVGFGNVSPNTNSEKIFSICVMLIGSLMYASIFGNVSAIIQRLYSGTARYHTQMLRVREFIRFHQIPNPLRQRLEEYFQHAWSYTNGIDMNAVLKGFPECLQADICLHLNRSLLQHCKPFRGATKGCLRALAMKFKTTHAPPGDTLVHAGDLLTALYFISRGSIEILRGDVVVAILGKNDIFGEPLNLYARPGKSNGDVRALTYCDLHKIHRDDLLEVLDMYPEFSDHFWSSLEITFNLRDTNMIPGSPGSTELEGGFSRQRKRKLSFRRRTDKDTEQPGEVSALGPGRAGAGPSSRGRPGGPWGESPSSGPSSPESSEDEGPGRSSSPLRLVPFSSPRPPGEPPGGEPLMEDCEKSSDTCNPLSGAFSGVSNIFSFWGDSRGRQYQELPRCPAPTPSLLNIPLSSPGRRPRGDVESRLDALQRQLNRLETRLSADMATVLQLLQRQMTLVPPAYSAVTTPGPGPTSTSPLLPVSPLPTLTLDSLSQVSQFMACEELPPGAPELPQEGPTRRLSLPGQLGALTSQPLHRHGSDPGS
Summary of the method: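 hERG affinity measured by [3H]-dofetilide displacement from hERG channels stably expressed in HEK293 cells.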

[15] = Volume of distribution in Sprague-Dawley rat at 1 mg/kg, iv; format: ADME, organism-based; parameters: dose 1 mg/kg, route intravenous; details: in vivo
Summary of the method: (§2)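 Male Sprague–Dawley rats dosed 1 mg/kg iv and 1 mg/kg po; plasma pharmacokinetic parameters derived from the iv and oral arms.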

[16] = tested on: Rattus norvegicus; assay: Analgesic activity in monoiodoacetic acid rat model of osteoarthritic pain assessed as decrease in pain at 10 mg/kg, po pretreated with CB2 antagonist SR144528 at 3 mg/kg, ip administered 30 mins prior to compound treatment; format: functional, organism-based
Summary of the method: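 SR-144528 given at 3 mg/kg ip 30 min before the oral test dose (10 mg/kg) in the rodent monoiodoacetic acid osteoarthritic knee pain model.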

[17] = Oral bioavailability in Sprague-Dawley rat at 1 mg/kg; format: ADME, organism-based; details: in vivo; summary of the method: as §2
[18] = tested on: Rattus norvegicus; assay: Hepatic clearance in Sprague-Dawley rat at 1 mg/kg, iv; format: ADME, organism-based, Liver; parameters: dose 1 mg/kg, route intravenous; details: in vivo; summary of the method: as §2
[19] = tested on: Rattus norvegicus; assay: Analgesic activity in monoiodoacetic acid rat model of osteoarthritic pain assessed as decrease in pain at 10 mg/kg, po measured after 29 days relative to control; format: functional, organism-based; parameters: dose 10 mg/kg
[20] = molecular target: T1, Cannabinoid receptor 2; assay: Displacement of [3H]-CP-55,940 from human CB2 receptor expressed in CHO cells; format: cell-based
[21] = molecular target: T2, Cannabinoid receptor 1; assay: Agonist activity at human CB1 receptor expressed in CHO cells assessed as [35S]-GTPgammaS binding preincubated for 25 mins measured after 30 mins by scintillation proximity assay relative to control; format: functional, cell-based
[22] = molecular target: Cytochrome P450 2D6 (Homo sapiens, UniProt P10635); assay: Inhibition of CYP2D6; format: ADME
Cytochrome P450 2D6, sequence (P10635 whole entry): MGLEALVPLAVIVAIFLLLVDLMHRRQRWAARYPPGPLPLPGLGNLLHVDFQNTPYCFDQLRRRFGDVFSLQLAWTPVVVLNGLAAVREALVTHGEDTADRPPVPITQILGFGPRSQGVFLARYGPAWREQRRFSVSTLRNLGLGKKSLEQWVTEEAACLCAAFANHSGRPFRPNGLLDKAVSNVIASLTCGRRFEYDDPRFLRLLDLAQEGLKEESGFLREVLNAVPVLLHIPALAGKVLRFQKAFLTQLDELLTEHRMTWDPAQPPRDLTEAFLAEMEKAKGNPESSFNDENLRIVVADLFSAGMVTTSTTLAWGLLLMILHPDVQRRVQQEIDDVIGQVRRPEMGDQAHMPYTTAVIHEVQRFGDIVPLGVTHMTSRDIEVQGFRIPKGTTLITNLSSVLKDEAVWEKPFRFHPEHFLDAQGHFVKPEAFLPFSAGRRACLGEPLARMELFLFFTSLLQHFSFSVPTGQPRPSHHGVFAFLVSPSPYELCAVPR

[23] = molecular target: T3, Cannabinoid receptor 2 (Rattus norvegicus, UniProt Q9QZN9); assay: Displacement of [3H]-CP-55,940 from rat CB2 receptor expressed in CHO cells; format: cell-based
T3 sequence (Q9QZN9 whole entry): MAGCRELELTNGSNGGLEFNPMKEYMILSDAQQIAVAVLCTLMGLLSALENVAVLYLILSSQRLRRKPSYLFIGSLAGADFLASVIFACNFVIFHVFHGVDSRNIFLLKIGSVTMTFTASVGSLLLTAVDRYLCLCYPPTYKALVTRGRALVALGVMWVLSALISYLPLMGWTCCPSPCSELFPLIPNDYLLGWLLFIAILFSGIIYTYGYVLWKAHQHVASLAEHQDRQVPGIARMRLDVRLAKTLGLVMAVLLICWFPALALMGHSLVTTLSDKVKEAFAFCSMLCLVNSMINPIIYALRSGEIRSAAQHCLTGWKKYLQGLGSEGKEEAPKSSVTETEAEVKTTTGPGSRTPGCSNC

[24] = species on record: Homo sapiens; assay: as §1
[25] = molecular target: cytochrome P450 (Homo sapiens, UniProt P04798+P05177+P05181+P08684+P10632+P10635+P11509+P11712+P13584+P20813+P20815+P20853+P24462+P24903+P33260+P33261+P51589+P78329+P98187+Q02928+Q08477+Q16678+Q16696+Q5TCH4+Q6VVX0+Q7Z449+Q8TAV3+Q96SQ9+Q9HB55); assay: Inhibition of cytochrome P450; format: ADME
[26] = Ratio of drug uptake in brain to plasma of Sprague-Dawley rat; format: ADME; details: read-out: BPR
[27] = Aqueous solubility of the compound at pH 7; format: physicochemical; details: buffer

SMILES	metabolised at 0.5 h, 4 µM [1]	Ratio EC50 [2]	metabolised at 0.5 h, 4 µM [3]	Efficacy [4]	EC50 [5]	metabolised at 0.5 h, 4 µM [6]	EC50 [7]	also measured
COC(=O)NCCn1c(-c2ccccc2Cl)nc2c(N3CCN(C)CC3)nc(C)nc21	62%	> 2110	14%	79.5%	> 100000 nM	25%	47.5 nM	
Cc1nc(N2CCC(C)CC2)c2cc(-c3ccccc3)sc2n1	75%	> 502	49%	85.3%	> 100000 nM	93%	199 nM	
O=C(O)Cc1ccccc1Nc1c(Cl)cccc1Cl								Activity [8]: Active
CC(=O)N1CCN(c2nc(C)nc3sc(-c4ccccc4)cc23)CC1	62%	> 543	25%	95.4%	> 100000 nM	28%	184 nM	solubility [9]: 41 µM (≈ 14.5 µg/mL)
CCCCCCC(C)(C)c1ccc([C@@H]2C[C@H](O)CC[C@H]2CCCO)c(O)c1 [CP-55940]								Activity [10]: Toxic
CCN1CCN(c2nc(C)nc3sc(-c4ccccc4)cc23)CC1	97%	104	73%	84.5%	2600 nM	94%	24.8 nM	pKa [11]: 7.5; Ki [12]: 1000 nM; logP [13]: 3.7; IC50 [14]: > 10000 nM; Vd [15]: 10 L/kg; Activity [16]: inactive; bioavailability [17]: 91%; CLH [18]: 90 mL/min/kg; solubility [9]: > 200 µM; Activity [19]: Active; Ki [20]: 82 nM; Efficacy [21]: 73.6%; IC50 [22]: 3000 nM; Ki [23]: 16 nM
CCN1CCN(c2nc(C)nc3c2nc(-c2ccccc2Cl)n3C)CC1								Activity [24]: Active; logP [13]: 3.1; IC50 [25]: > 10000 nM; Kp [26]: 1; solubility [27]: > 2000 µg/mL
Cc1nc(N2CCN(C)CC2)c2cc(-c3ccccc3)sc2n1	97%	133	56%	90.6%	5910 nM	95%	44.4 nM	Efficacy [21]: 70.9%
